Test results: ChEMBL document CHEMBL1159207, “Structure and antimicrobial activity of diterpenes from the roots of Plectranthus hereroensis” (1994)
Converted amounts (≈) assume the structure as drawn.

What was measured:
Staphylococcus aureus = assay: Antimicrobial activity against Staphylococcus aureus by twofold serial broth microdilution assay; type: functional
Procedure, shortened: (§1)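 Twofold serial broth microdilution in sterile Mueller-Hinton broth, over 500 µg/ml to 7.8 µg/ml. Samples were added as solutions in Me₂CO or MeOH, with solvent blanks included. After 24 h at 37°, MIC was taken as the lowest concentration that inhibited growth.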

Vibrio cholerae = assay: Antimicrobial activity against Vibrio cholerae by twofold serial broth microdilution assay; type: functional
Enterococcus faecalis = assay: Antimicrobial activity against Streptococcus faecalis by twofold serial broth microdilution assay; type: functional; procedure, shortened: as §1
Escherichia coli = assay: Antimicrobial activity against Escherichia coli by twofold serial broth microdilution assay; type: functional; procedure, shortened: as §1
Shigella dysenteriae = assay: Antimicrobial activity against Shigella dysenteriae by twofold serial broth microdilution assay; type: functional
Salmonella typhimurium = assay: Antimicrobial activity against Salmonella Typhimurium by twofold serial broth microdilution assay; type: functional, Salmonella enterica subsp. enterica serovar Typhimurium; details: Salmonella enterica; procedure, shortened: as §1
Pseudomonas aeruginosa = assay: Antimicrobial activity against Pseudomonas aeruginosa by twofold serial broth microdilution assay; type: functional; procedure, shortened: as §1
Candida albicans = assay: Antimicrobial activity against Candida albicans by twofold serial broth microdilution assay; type: functional
Procedure, shortened: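 Samples were added as Me₂CO or MeOH solutions, with solvent blanks. Incubation was 24 h at 37°. MIC was the lowest concentration preventing visible growth of the organism.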

Row | Structure (SMILES) | MIC (Staphylococcus aureus) [µg/mL] | MIC (Vibrio cholerae) [µg/mL] | MIC (Enterococcus faecalis) [µg/mL] | MIC (Escherichia coli) [µg/mL] | MIC (Shigella dysenteriae) [µg/mL] | MIC (Salmonella typhimurium) [µg/mL] | MIC (Pseudomonas aeruginosa) [µg/mL] | MIC (Candida albicans) [µg/mL]
1 | CC(C)C1=C(O)C(=O)C2=C(C1=O)[C@H](O)C[C@H]1C(C)(C)CCC[C@]21C [HORMINONE] | 7.8 (≈ 23.5 µM) | 7.8 (≈ 23.5 µM) | ≥ 500 | ≥ 500 | ≥ 500 | ≥ 500 | 250 (≈ 752 µM) | 250 (≈ 752 µM)
2 | C=CCC1=C(O)C(=O)C2=C(C1=O)[C@H](O)C[C@H]1C(C)(C)CCC[C@]21C |  |  | ≥ 500 | ≥ 500 | ≥ 500 | ≥ 500 | 250 (≈ 757 µM) | 125 (≈ 378 µM)
